Key:
[1] = molecular target: Cytochrome P450 2C9 (Homo sapiens, UniProt P11712); assay: Interaction with human cytochrome P450 isoform 2C9 expressed in baculovirus-insect cells; type: ADME
Outline: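 Microsomes from baculovirus-insect cells expressing human CYP1A2, 2C9, 2C19, 2D6 or 3A4. Compound serially diluted with an NADPH-regenerating mix (16.3 μM NADP+, 0.83 mM glucose-6-phosphate, 0.83 mM MgCl2, 0.4 U/mL G6PDH). Pre-warmed 10 min at 37 °C, then isoform-specific substrate added in 0.35 M potassium phosphate pH 7.4. Fluorometric read-out; IC50 by nonlinear regression.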

[2] = Area under curve after administration to rats at a dose of 0.5 mg/kg orally; type: ADME, organism-based; set-up: dose 0.5 mg/kg, route oral; conditions: rat, in vivo, po
[3] = molecular target: T1, Amyloid-beta precursor protein (Homo sapiens, UniProt P05067); assay: Inhibitory concentration against beta-amyloid-42 (Abeta42) secretion was evaluated in human neuroglioma cells (H4-APP695NL); type: functional, cell-based
Outline: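 H4-APP695NL human neuroglioma cells (APP695 Swedish K595N/M596L) seeded at 2 × 10^5/well and grown 24 h to confluence. Increasing compound concentrations added overnight; DMSO 1% as vehicle. Supernatant Aβ42 or Aβ40 measured by electrochemiluminescence immunoassay: biotinylated 4G8 plus C-terminus-specific rabbit antibodies, captured on streptavidin beads.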
Target sequence in this assay (P05067 18-770 limits assumed): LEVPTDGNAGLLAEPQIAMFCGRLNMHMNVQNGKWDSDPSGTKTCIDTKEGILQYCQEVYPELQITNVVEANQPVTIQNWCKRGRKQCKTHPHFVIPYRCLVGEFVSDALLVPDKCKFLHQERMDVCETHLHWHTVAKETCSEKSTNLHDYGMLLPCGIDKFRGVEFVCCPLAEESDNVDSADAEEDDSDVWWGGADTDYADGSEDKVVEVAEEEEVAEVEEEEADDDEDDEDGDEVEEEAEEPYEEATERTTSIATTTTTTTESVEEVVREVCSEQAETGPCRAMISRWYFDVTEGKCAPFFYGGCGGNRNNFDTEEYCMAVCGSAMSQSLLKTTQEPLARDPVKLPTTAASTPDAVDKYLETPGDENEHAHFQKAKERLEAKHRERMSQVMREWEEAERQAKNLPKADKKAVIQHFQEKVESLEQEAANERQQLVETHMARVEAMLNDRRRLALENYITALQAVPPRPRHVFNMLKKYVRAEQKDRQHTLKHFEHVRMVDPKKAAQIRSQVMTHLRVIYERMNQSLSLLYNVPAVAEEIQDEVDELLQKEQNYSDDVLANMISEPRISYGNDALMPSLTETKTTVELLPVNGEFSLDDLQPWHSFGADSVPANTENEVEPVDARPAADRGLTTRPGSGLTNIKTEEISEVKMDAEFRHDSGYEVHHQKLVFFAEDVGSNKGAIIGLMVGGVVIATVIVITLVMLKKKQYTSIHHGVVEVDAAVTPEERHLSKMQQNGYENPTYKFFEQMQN

[4] = Maximal concentration in rats after 0.5 mg/kg oral dose; type: ADME, organism-based; set-up: dose 0.5 mg/kg, route oral; conditions: rat, in vivo
[5] = Maximal concentration in rats after 0.2 mg/kg intravenous dose; type: ADME, organism-based; set-up: dose 0.2 mg/kg, route intravenous; conditions: rat, in vivo
[6] = Time to achieve maximal concentration in rats after 0.2 mg/kg intravenous dose; type: ADME, organism-based; set-up: dose 0.2 mg/kg, route intravenous; conditions: rat, in vivo
[7] = molecular target: T1, Amyloid-beta precursor protein; conditions: at 100 µM
Target sequence in this assay (P05067 whole entry): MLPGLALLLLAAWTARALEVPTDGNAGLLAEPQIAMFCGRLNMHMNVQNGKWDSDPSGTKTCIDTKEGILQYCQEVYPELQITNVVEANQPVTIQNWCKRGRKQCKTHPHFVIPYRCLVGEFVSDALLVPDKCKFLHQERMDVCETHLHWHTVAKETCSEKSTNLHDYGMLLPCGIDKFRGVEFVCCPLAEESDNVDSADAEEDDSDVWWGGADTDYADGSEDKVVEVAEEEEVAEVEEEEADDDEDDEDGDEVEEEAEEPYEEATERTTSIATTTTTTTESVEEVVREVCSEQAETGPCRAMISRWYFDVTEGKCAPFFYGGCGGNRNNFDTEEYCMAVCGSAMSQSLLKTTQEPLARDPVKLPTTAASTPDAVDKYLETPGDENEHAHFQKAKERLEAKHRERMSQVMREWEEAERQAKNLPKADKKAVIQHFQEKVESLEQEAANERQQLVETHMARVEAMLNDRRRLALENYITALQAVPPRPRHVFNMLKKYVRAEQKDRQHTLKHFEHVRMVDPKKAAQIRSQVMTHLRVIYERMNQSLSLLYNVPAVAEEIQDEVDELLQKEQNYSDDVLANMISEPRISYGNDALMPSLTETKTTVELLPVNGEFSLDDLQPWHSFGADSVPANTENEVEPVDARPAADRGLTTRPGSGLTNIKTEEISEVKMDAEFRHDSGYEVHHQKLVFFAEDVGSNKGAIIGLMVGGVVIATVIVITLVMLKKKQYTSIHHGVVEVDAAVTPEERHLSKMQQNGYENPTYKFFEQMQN

[8] = Time to achieve maximal concentration in rats after 0.5 mg/kg oral dose; type: ADME, organism-based; set-up: dose 0.5 mg/kg, route oral; conditions: rat, in vivo
[9] = Area under curve after administration to rats at a dose of 0.2 mg/kg intravenously; type: ADME, organism-based; set-up: dose 0.2 mg/kg, route intravenous; conditions: rat, in vivo, iv
[10] = Total body clearance after administration to rats at a dose of 0.2 mg/kg intravenously; type: ADME, organism-based; set-up: dose 0.2 mg/kg, route intravenous; conditions: rat, in vivo, iv

Sequence of Cytochrome P450 2C9 (P11712 whole entry, canonical isoform): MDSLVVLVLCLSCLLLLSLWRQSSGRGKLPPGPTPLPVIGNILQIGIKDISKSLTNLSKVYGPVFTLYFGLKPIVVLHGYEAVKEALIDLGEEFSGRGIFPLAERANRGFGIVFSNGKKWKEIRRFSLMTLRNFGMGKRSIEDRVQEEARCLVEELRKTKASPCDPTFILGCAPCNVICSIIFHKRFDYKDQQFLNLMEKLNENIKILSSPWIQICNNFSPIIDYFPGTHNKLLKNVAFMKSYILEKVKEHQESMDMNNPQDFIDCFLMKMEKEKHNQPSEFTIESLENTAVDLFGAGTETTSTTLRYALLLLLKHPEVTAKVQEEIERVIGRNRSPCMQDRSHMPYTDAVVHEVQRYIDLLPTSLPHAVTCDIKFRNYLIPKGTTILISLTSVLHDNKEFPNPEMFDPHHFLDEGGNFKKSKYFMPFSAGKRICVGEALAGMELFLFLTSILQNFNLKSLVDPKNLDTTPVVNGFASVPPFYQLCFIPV

- IC50 [1]: 17.7 µM
- AUC [2]: 6 µg/h/mL
- IC50 [3]: 20 µM
- Cmax [4]: 300 ng/mL
- Cmax [5]: 600 ng/mL
- Tmax [6]: 0.25 h
- inhibition [7]: 70%
- Tmax [8]: 8 h
- AUC [9]: 11 µg/h/mL
- Clearance [10]: 0.313 mL/min/kg
Structure (SMILES): O=C(O)C1(c2ccc(-c3ccc(OC4CCC(C(F)(F)F)CC4)cc3)c(F)c2)CC1 (stereo not given)

— ChEMBL document CHEMBL1141070, “Synthesis and biological activity of flurbiprofen analogues as selective inhibitors of beta-amyloid(1)(-)(42) secretion” (J Med Chem, 2005)
